Reference: ChEMBL document CHEMBL4138058, “Design and synthesis of novel selective estrogen receptor degradation inducers based on the diphenylheptane skeleton” (Medchemcomm, 2017)
Calls of active or inactive are those of the source. The calls are words filed in the database; no cut-off is given here.

Experiments:
[1] = target: T1, Estrogen receptor (Homo sapiens) (UniProt P03372); test: Antagonist activity at GAL4-fused human ERalpha LBD expressed in HEK293 cells assessed as inhibition of 17beta-estradiol-induced transcriptional activation at 10 uM after 16 to 20 hrs by luciferase reporter gene assay relative to control; assay type: cell-based
T1 sequence (whole entry): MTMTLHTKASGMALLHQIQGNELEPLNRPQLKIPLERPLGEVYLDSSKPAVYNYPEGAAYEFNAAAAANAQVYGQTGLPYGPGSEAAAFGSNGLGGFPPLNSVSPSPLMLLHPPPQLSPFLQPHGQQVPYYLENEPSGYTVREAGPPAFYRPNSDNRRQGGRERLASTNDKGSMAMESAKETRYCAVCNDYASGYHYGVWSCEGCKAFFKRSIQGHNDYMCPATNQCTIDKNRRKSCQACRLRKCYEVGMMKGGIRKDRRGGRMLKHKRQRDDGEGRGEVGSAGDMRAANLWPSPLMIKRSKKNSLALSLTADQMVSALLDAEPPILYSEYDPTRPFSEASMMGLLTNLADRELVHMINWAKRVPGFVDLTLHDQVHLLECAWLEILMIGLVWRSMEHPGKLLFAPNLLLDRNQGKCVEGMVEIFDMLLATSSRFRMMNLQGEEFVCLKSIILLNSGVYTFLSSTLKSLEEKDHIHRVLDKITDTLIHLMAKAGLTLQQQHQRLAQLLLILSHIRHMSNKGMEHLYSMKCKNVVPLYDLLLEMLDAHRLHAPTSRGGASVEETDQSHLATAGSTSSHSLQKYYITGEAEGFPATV
In short: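 HEK293 cells grown in phenol red-free DMEM with 10% FBS at 37 °C, 5% CO2. Calcium phosphate co-transfection with GAL4-hERα LBD plasmid, MH100x4-tk-luciferase reporter and β-galactosidase normalization plasmid. Compounds added 8 h post-transfection with 0.3 nM 17β-estradiol; harvested 16–20 h later. Luciferase normalized to β-galactosidase; means of triplicate assays.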

[2] = target: T1, Estrogen receptor (Homo sapiens); test: Downregulation of ERalpha expression in human MCF7 cells at 3 uM after 6 hrs by Western blot method relative to beta-actin; assay type: cell-based
In short: (§1)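 MCF-7 cells kept in DMEM with 10% FBS, kanamycin and 10 μg/mL insulin, then exposed to compounds for 6 h. Lysates made in SDS buffer (0.1 M Tris-HCl pH 8.0, 10% glycerol, 1% SDS), boiled, BCA-normalized and run on SDS-PAGE. Blots probed with anti-ERα, AR, AhR or VDR and β-actin or lamin B. Chemiluminescence quantified as target/loading-protein ratio; means ± S.E., n=3.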

[3] = target: T1, Estrogen receptor (Homo sapiens); test: Displacement of Fluormone ES2 Green from full-length untagged human ERalpha expressed in insect cells at 1 uM after 2 hrs by fluorescence polarization assay
In short: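 Competitive fluorescence polarization binding to ERα run with a commercial kit per manufacturer's instructions. Compounds taken from 10 mM DMSO stock. mP read at 470 nm excitation and 535 nm emission. Fraction bound correlated with mP and plotted against competitor concentration.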

[4] = target: T1, Estrogen receptor (Homo sapiens); test: Downregulation of ERalpha expression in human MCF7 cells at 10 uM after 6 hrs by Western blot method relative to beta-actin; assay type: cell-based; in short: as §1
[5] = target: T1, Estrogen receptor (Homo sapiens); test: Downregulation of ERalpha expression in human MCF7 cells at 1 uM after 6 hrs by Western blot method relative to beta-actin; assay type: cell-based; in short: as §1
Estrogen receptor = target: T2, Estrogen receptor (Homo sapiens, UniProt P03372); test: Displacement of Fluormone ES2 Green from full-length untagged human ERalpha expressed in insect cells after 2 hrs by fluorescence polarization assay
T2 sequence (P03372 whole entry): T1 sequence (whole entry)

inhibition [1]	Activity [2]	inhibition [3]	Activity [4]	Activity [5]	IC50 (Estrogen receptor)	Structure (SMILES)
61%	111%	inactive	96%	128%		CCCCCCCCCCCCOc1ccc(C(CCC)(CCC)c2ccc(O)c(C)c2)cc1C
	105%		105%	105%	400 nM	CCCCCCCCOc1ccc(C(CCC)(CCC)c2ccc(O)c(C)c2)cc1C
	154%		150%	145%	78 nM	CCCC(CCC)(c1ccc(O)c(C)c1)c1ccc(OCCN)c(C)c1
	185%		112%	185%	78 nM	CCCCCCNCCOc1ccc(C(CCC)(CCC)c2ccc(O)c(C)c2)cc1C
	115%		100%	109%	313 nM	CCCC(CCC)(c1ccc(O)c(C)c1)c1ccc(OCCN(C)C)c(C)c1
	95%		86%	89%	168 nM	CCCCCCOc1ccc(C(CCC)(CCC)c2ccc(O)c(C)c2)cc1C
	112%		69%	111%	2.4 nM	CCCCCCCCNCCOc1ccc(C(CCC)(CCC)c2ccc(O)c(C)c2)cc1C
	120%	inactive	106%	118%		CCCCCCCCCCOc1ccc(C(CCC)(CCC)c2ccc(O)c(C)c2)cc1C
	82%		68%	84%	87 nM	CCCCOc1ccc(C(CCC)(CCC)c2ccc(O)c(C)c2)cc1C
	79%		70%	80%	7.3 nM	CCCC(CCC)(c1ccc(O)c(C)c1)c1ccc(O)c(C)c1
	83%		68%	93%	4.9 nM	CCCCCCCCCCCCNCCOc1ccc(C(CCC)(CCC)c2ccc(O)c(C)c2)cc1C
	96%		87%	95%	40 nM	CCCC(CCC)(c1ccc(O)c(C)c1)c1ccc(OCC)c(C)c1
	82%		70%	92%	20 nM	CCCCCCCCCCCCCCCCNCCOc1ccc(C(CCC)(CCC)c2ccc(O)c(C)c2)cc1C
